Assay results pooled from the literature.
Lines come from different studies, so protocols differ.
Target: Ephrin type-A receptor 1 (EPHA1, Homo sapiens, UniProt P21709)
One construct used (P21709 26-976): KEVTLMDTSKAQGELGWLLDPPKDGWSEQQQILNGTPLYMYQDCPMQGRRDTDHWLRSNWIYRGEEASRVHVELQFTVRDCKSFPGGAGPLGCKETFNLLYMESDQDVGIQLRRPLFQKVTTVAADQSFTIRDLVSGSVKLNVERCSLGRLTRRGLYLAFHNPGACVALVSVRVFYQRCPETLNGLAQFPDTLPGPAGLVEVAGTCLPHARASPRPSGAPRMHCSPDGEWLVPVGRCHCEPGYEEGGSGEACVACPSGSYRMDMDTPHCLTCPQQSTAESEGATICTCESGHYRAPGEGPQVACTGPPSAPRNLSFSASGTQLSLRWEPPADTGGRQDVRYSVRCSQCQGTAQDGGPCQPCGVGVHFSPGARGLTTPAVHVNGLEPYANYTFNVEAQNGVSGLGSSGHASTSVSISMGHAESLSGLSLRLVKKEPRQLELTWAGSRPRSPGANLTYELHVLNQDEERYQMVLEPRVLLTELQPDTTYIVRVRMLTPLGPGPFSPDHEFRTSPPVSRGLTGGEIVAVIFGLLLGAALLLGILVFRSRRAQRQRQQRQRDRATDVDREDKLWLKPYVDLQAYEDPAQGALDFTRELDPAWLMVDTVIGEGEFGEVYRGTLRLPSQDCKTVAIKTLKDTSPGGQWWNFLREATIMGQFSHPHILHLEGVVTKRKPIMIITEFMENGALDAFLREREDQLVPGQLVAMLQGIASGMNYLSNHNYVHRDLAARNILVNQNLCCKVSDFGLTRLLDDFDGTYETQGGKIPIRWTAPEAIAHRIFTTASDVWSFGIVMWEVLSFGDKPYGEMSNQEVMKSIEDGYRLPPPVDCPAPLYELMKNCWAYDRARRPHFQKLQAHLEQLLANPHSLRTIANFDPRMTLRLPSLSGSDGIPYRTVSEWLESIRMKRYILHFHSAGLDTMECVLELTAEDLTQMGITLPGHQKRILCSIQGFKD

| Compound | test | setting | measurement | result |
| --- | --- | --- | --- | --- |
| CNC(=O)Nc1ccc2c(c1)[C@@]1(CC2)OC(=O)N(CC(=O)N(Cc2ccc(F)cc2)[C@@H](C)C(F)(F)F)C1=O | cell-free assay, competition with immobilised ligand | 1 µM | remaining binding | 100% |
| CCN(CC)CCNC(=O)c1c(C)[nH]c(/C=C2\C(=O)Nc3ccc(F)cc32)c1C | enzyme activity, inhibitor | 0.3 µM | inhibition | 1% |
| CN1CCN(c2cnc3c(C4CCN(C(=O)c5ccc(OC(F)(F)F)cc5N)CC4)ncnc3c2)CC1 | cell-free assay, competition with immobilised ligand | 1 µM | remaining binding | 95% |
| Cc1cc(NC(=O)c2cccc3cc(-c4cccc5[nH]nc(N)c45)ccc23)ccc1F | enzyme activity, inhibitor | 0.1 µM | activity vs control | 102% |
| Cn1nc(C(=O)NCc2ccc(C(=O)O)cc2)cc1-c1ccc2[nH]ccc2c1 | cell-free assay, competition with immobilised ligand | 0.1 µM | remaining binding | 95% |
| COc1cc(Nc2c(C#N)cnc3cc(OCCCN4CCN(C)CC4)c(OC)cc23)c(Cl)cc1Cl | cell-free assay | 0.5 µM | remaining signal | 97.7% |
| CC/C(=N\NC(=O)NCc1cccc(O)c1)c1ccc(O)c(C)c1O | enzyme activity, inhibitor | 0.1 µM | inhibition | -1.2% |
| Cc1cnc(NC2CCOCC2)nc1-n1cnc(C(=O)NC(CN)c2cc(F)cc(Cl)c2)c1 (centres unmarked) | enzyme activity, inhibitor, radiometric | 1 µM | remaining activity | 99% |
| F[C@@H]1CCN(c2nccc(-c3cnn4ncccc34)n2)C1 | binding | 1 µM | remaining binding | 79% |
| Cc1sc(C(=O)NC2COC2)cc1-n1cc(NC(=O)Nc2c(F)cccc2Cl)cn1 | enzyme activity, inhibitor | 10 µM | remaining activity | 88.5% |
| COc1cc2ncnc(Nc3ccc(Oc4ccccc4)c(C)c3C)c2cc1OC | enzyme activity, inhibitor | 1 µM | inhibition | 8% |
| CN(C)C(=O)Cn1cc(-c2nc(C3(c4ccc(-c5cnc(N)nc5)cc4)CC3)no2)cn1 | cell-free assay, competition with immobilised ligand | 1 µM | remaining binding | 100% |
| N#CCCc1ccc2c(c1)-c1[nH]c3ccc([N+](=O)[O-])cc3c1CC(=O)N2 | cell-free assay | 0.5 µM | remaining signal | 91.7% |
| CCCCNc1ncc2c(-c3ccc(F)cc3)nn(C[C@H]3CC[C@H](N)CC3)c2n1 | target engagement in cells, inhibitor, chemoproteomics | 20 mM | inhibition | > 97% |
| CO[C@@H](C)c1c(Nc2ccc([C@@H](N(C)C(=O)C3CCS(=O)(=O)CC3)C(F)(F)F)cc2)cnc2cc(Cl)nn12 | cell-free assay, competition with immobilised ligand | 1 µM | remaining binding | 97% |
| Cc1ccc(Nc2nccc(N(C)c3ccc4c(C)n(C)nc4c3)n2)cc1S(N)(=O)=O | enzyme activity, inhibitor | 0.3 µM | inhibition | 23% |
| Cc1ccc(C(=O)NCc2ccsc2)cc1C#Cc1cn(C(C)C)c2ncnc(N)c12 | enzyme activity, inhibitor | 1 µM | activity vs control | 45% |
